Converted amounts (≈) assume the structure as drawn.
What was measured:
Background = type: physicochemical
Outline: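 Enzyme-free control wells held Tris/HCl (100 mM, pH 9.0, 0.1 mg/mL BSA), preincubated 5 min at 37°C. Substrate was added from a 5 mM DMSO stock working solution to 50 μM final, and product was read kinetically for 5 min. Read-out was 4-nitrophenol absorbance at […] fluorescence (ex 355/em 450 or ex 330/em 465 nm). Signals were converted to molar amounts via 0.005–0.5 μM standard curves; 8 replicates.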

rat mEH [1] = target: T1, rat mEH (Rattus norvegicus, UniProt P07687); experiment: Specific activity of rat mEH for absorbent/fluorescent substrates; type: biochemical; settings: [S] 50 μM, pH 9.0, 37°C, fluorescent substrates
T1 sequence (P07687 1-455): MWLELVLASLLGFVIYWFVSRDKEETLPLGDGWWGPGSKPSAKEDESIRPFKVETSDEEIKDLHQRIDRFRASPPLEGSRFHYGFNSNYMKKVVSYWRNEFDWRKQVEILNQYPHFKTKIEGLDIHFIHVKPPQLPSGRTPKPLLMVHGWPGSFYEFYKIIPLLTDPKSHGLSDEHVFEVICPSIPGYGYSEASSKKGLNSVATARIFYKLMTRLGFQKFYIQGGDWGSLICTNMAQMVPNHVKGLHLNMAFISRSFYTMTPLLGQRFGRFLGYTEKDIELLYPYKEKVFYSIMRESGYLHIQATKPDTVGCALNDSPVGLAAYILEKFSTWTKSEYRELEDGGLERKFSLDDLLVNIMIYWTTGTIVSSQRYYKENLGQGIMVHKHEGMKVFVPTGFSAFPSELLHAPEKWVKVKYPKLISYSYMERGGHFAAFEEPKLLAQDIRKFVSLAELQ
Outline: (§1)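 Partially purified recombinant enzyme (0.5–80 μg/mL final) in 100 mM Tris/HCl pH 9.0 with 0.1 mg/mL BSA, preincubated 5 min at 37°C. Substrate added at 50 μM final from 5 mM DMSO stock; buffer-only wells gave background. Read kinetically for 5 min: 4-nitrophenol at 450 nm, or fluorescence (coumarin ex 355/em 450; naphthaldehyde ex 330/em 465). Signals converted via standard curves (0.005–0.5 μM); 8 replicates.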

human mEH [2] = target: T2, human mEH (Homo sapiens, UniProt P07099); experiment: Specific activity of human mEH for absorbent/fluorescent substrates; type: biochemical; settings: [S] 50 μM, pH 9.0, 37°C, fluorescent substrates
T2 sequence (P07099 1-455): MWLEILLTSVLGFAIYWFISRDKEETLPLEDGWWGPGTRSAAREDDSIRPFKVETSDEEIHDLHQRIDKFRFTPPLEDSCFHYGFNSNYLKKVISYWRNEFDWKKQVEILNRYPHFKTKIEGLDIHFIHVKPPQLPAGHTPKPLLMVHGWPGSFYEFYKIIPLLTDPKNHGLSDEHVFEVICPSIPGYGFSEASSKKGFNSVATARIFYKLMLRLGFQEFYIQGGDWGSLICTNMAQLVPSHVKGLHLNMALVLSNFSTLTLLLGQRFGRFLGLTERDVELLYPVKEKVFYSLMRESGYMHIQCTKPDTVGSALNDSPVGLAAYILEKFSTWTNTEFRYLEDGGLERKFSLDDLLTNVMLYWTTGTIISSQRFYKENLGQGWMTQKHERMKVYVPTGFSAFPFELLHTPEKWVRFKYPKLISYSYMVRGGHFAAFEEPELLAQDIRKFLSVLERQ
Outline: as §1

rat mEH [3] = target: T1, rat mEH; experiment: Kinetic constants determination, rat mEH; type: biochemical; settings: greater
human mEH [4] = target: T2, human mEH; experiment: Kinetic constants determination, human mEH; type: biochemical; settings: lower than for cSO
rat mEH [5] = target: T1, rat mEH; experiment: High throughput screening end-point assay with 11, rat mEH; type: biochemical; settings: average, n = 4 for each enzyme, 30 min end-point
Outline: (§2)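 End-point screen of a pesticide library at 10 μM final. Recombinant partially purified enzyme (human 1.6, rat 0.5 μg/mL final) in 100 mM Tris/HCl pH 8.5 with 0.1 mg/mL BSA, preincubated with compounds 5 min at 30°C. Substrate added to 25 μM, then 30 min at room temperature in the dark before fluorescence reading (ex 330/em 465 nm). Buffer-only background and full-activity control wells; duplicate averages.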

human mEH [6] = target: T2, human mEH; experiment: High throughput screening end-point assay with 11, human mEH; type: biochemical; settings: average, n = 4 for each enzyme, 30 min end-point
Outline: as §2

Substrate solubility = type: physicochemical; settings: assay buffer, pH 9
human mEH [7] = target: T2, human mEH; experiment: Assay conditions optimization with substrate 11, human mEH; type: biochemical
Outline: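 Recombinant human mEH from baculovirus, partially purified. Enzyme titrated at 0–10 μg/mL final against 25 μM fluorogenic glycidyl carbonate substrate, in 0.1 M Tris/HCl pH 9.0 with 0.1 mg/mL BSA at 37°C, followed over 30 min. Then 1.6 μg/mL enzyme with substrate compared across six buffers (three pH values) at 30 and 37°C over 10 min, against enzyme-free background. 6-Methoxy-2-naphthaldehyde read at ex 330/em 465 nm.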

[8] = HmEH 1.6 μg/mL, 25 μM 11, Tris/HCl pH 9.0, 37°C

## COc1ccc2cc(C(C#N)OC(=O)OCC3CO3)ccc2c1 (centres unmarked) [compound 11, Cyano(6-methoxynaphthalen-2-yl)methyl (oxiran-2-ylmethyl) Carbonate]
Background; Tris/HCl, pH reduced from 9.0 to 8.5, 25 μM 11
  reduction of background hydrolysis on reducing pH: ≈ 30%
Background; [S] 50 μM, Tris/HCl 100 mM pH 9.0, 0.1 mg/mL BSA, 37°C, fluorescent substrates
  background hydrolysis: 0.018 ± 0.003 nmol/min
Background; incubation temperature from 37 to 30 °C, 25 μM 11
  reduction of background hydrolysis on reducing temperature: at least 50%
Rat mEH [1]
  Rat mEH S/B: 5
  Rat mEH S/N: 48
  Rat mEH Spec. act.: 68 ± 4 nmol/min/mg
  Rat mEH Z': 0.73
Human mEH [2]
  Human mEH S/B: 4
  Human mEH Spec. act.: 25 ± 2 nmol/min/mg
  Human mEH Z': 0.66
Rat mEH [3]
  VM/KM relative to cSO and 9, rat mEH: 10 fold
Human mEH [4]
  KM relative to cSO, human mEH: ~40 fold
Rat mEH [5]
  S/N of HTS assay: > 30
  Z' of HTS assay: 0.69 ± 0.03
Human mEH [6]
  S/N of HTS assay: > 30
  Z' of HTS assay: 0.69 ± 0.03
Substrate solubility
  solubility: ~50 µM (≈ 15.7 µg/mL)
Human mEH [7]; [8]
  signal to background ratio (S/B): ≈ 3
  signal to noise ratio (S/N): ≈ 40
Human mEH [7]; incubation temperature from 37 to 30 °C, all buffers tested, 25 μM 11
  decrease of catalytic activity of human mEH on reducing temperature: ≈ 30%

From paper PMC3090455 (Analytical biochemistry, 2011)
